A word on the logD: it is lipophilicity at a set pH, counting ionised and neutral species. A high value points to a more lipophilic compound.

The values that follow come from ChEMBL document CHEMBL1765047, “Synthesis and in vivo evaluation of (S)-6-(4-fluorophenoxy)-3-((1-[11C]methylpiperidin-3-yl)methyl)-2-o-tolylquinazolin-4(3H)-one, a potential PET tracer for growth hormone secretagogue receptor (GHSR)” (Bioorg Med Chem, 2011).

Series [1] in a line: Drug uptake in CD1 mouse adrenal at 0.1 mCi, iv after 10 mins by gamma scintillation counting. It is filed as ADME, organism-based, Adrenal gland. To be noted: in vivo. The method in brief: (§1)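 Baseline whole-body distribution in male CD1 mice (23-28 g). Tracer 0.1 mCi in 0.2 mL saline (~4000 mCi/μmol) into lateral tail vein. Cervical dislocation at 10, 30 or 90 min; organs dissected on ice, weighed, gamma-counted alongside injectate aliquots as standards. Reported as %ID/g tissue, mean ± SD, n=5.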

Series [2] can be described thus: Lipophilicity, log D of the compound. To be noted: octanol/water. Format: physicochemical. The gist of the method: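 Computed in silico rather than measured experimentally, for pH 7.4 (log D7.4), using a log P/log D prediction program.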
Series [3] relates to Brain. As to the kind of experiment: Drug uptake in CD1 mouse brain at 0.1 mCi, iv after 60 mins by gamma scintillation counting. It is filed as ADME, organism-based. The note with it: in vivo, 1 h. The gist of the method:
(§2)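 Baseline regional brain study in male CD1 mice (23-28 g) injected via tail vein with 0.1 mCi tracer in 0.2 mL saline (~4000 mCi/μmol). Killed at 10, 30, 60 or 90 min; brain regions dissected on ice, weighed and gamma-counted with injectate standards. Reported as %ID/g tissue, mean ± SD, n=3.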

Series [4] concerns Liver. As to the kind of experiment: Drug uptake in CD1 mouse liver at 0.1 mCi, iv after 90 mins by gamma scintillation counting. The note with it: in vivo, 1.5 h. It is filed as ADME, organism-based. The gist of the method: as §1
For series [5], the system named is Blood. As to the kind of experiment: Drug uptake in CD1 mouse blood at 0.1 mCi, iv after 90 mins in presence of (S)-6-(4-Fluorophenoxy)-3-(piperidin-3-ylmethyl)-2-o-tolylquinazolin-4(3H)-one. Format: ADME, organism-based. The note with it: in vivo, 1.5 h. The method in brief:
(§3)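 Blockade arm: male CD1 mice (23-28 g) given 1 mg/kg blocker s.c. in saline/alcohol 9:1, or vehicle alone, 15 min before tail-vein tracer (0.1 mCi in 0.2 mL saline, ~4000 mCi/μmol). Killed by cervical dislocation at 90 min; organs dissected on ice, weighed, gamma-counted against injectate standards; %ID/g tissue, mean ± SD, n=5.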

A short description of series [6]: Drug uptake in CD1 mouse adrenal at 0.1 mCi, iv after 30 mins by gamma scintillation counting. It is filed as ADME, organism-based, Adrenal gland. The note with it: in vivo, 0.5 h. The method in brief: as §1
In series [7] the test system is Brain. Nature of the series: Drug uptake in CD1 mouse brain at 0.1 mCi, iv after 10 mins by gamma scintillation counting. Format: ADME, organism-based. To be noted: in vivo. The gist of the method:
as §2

For series [8], the system named is Liver. As to the kind of experiment: Drug uptake in CD1 mouse liver at 0.1 mCi, iv after 90 mins in presence of (S)-6-(4-Fluorophenoxy)-3-(piperidin-3-ylmethyl)-2-o-tolylquinazolin-4(3H)-one. Format: ADME, organism-based. To be noted: in vivo, 1.5 h. The method in brief: as §3
The subject of series [9] is Heart. As to the kind of experiment: Drug uptake in CD1 mouse heart at 0.1 mCi, iv after 90 mins in presence of (S)-6-(4-Fluorophenoxy)-3-(piperidin-3-ylmethyl)-2-o-tolylquinazolin-4(3H)-one. Format: ADME, organism-based. The note with it: in vivo, 1.5 h. The gist of the method: as §3
A further series deals with Lung. Nature of the series: Drug uptake in CD1 mouse lung at 0.1 mCi, iv after 30 mins by gamma scintillation counting. Format: ADME, organism-based. The note with it: in vivo, 0.5 h. The gist of the method:
as §1

Series [10] deals with Cerebellum. Nature of the series: Drug uptake in CD1 mouse cerebellum at 0.1 mCi, iv after 30 mins by gamma scintillation counting. It is filed as ADME, organism-based. To be noted: in vivo, 0.5 h. The method in brief: as §2
Series [11] relates to Blood. As to the kind of experiment: Drug uptake in CD1 mouse blood at 0.1 mCi, iv after 30 mins by gamma scintillation counting. Format: ADME, organism-based. The note with it: in vivo, 0.5 h. The method in brief: as §1
The test system of series [12] is Cerebellum. As to the kind of experiment: Drug uptake in CD1 mouse cerebellum at 0.1 mCi, iv after 10 mins by gamma scintillation counting. Format: ADME, organism-based. The note with it: in vivo. The gist of the method:
as §2

The test system of series [13] is Brain. Nature of the series: Drug uptake in CD1 mouse brain at 0.1 mCi, iv after 90 mins by gamma scintillation counting. Format: ADME, organism-based. The note with it: in vivo, 1.5 h. The gist of the method: as §2
A further series has as its system Hippocampus. As to the kind of experiment: Drug uptake in CD1 mouse hippocampus at 0.1 mCi, iv after 10 mins by gamma scintillation counting. Format: ADME, organism-based. To be noted: in vivo. The method in brief:
as §2

In series [14] the test system is Blood. As to the kind of experiment: Drug uptake in CD1 mouse blood at 0.1 mCi, iv after 10 mins by gamma scintillation counting. It is filed as ADME, organism-based. The note with it: in vivo. The gist of the method: as §1
In series [15] the test system is Hypothalamus. Nature of the series: Drug uptake in CD1 mouse hypothalamus at 0.1 mCi, iv after 30 mins by gamma scintillation counting. Format: ADME, organism-based. To be noted: in vivo, 0.5 h. The method in brief:
as §2

Another series relates to Muscle tissue. Nature of the series: Drug uptake in CD1 mouse muscle at 0.1 mCi, iv after 90 mins in presence of (S)-6-(4-Fluorophenoxy)-3-(piperidin-3-ylmethyl)-2-o-tolylquinazolin-4(3H)-one. Format: ADME, organism-based. To be noted: in vivo, 1.5 h. The gist of the method: as §3
The subject of the next series is Cortex. Nature of the series: Drug uptake in CD1 mouse cortex at 0.1 mCi, iv after 30 mins by gamma scintillation counting. It is filed as ADME, organism-based. The note with it: in vivo, 0.5 h. The gist of the method: as §2
Series [16] concerns Brain. As to the kind of experiment: Drug uptake in CD1 mouse brain at 0.1 mCi, iv after 30 mins by gamma scintillation counting. To be noted: in vivo, 0.5 h. Format: ADME, organism-based. The gist of the method:
as §2

In series [17] the test system is Heart. As to the kind of experiment: Drug uptake in CD1 mouse heart at 0.1 mCi, iv after 10 mins by gamma scintillation counting. It is filed as ADME, organism-based. To be noted: in vivo. The gist of the method:
as §1

The subject of series [18] is Hypothalamus. As to the kind of experiment: Drug uptake in CD1 mouse hypothalamus at 0.1 mCi, iv after 60 mins by gamma scintillation counting. It is filed as ADME, organism-based. To be noted: in vivo, 1 h. The gist of the method:
as §2

The test system of series [19] is Blood. Nature of the series: Drug uptake in CD1 mouse blood at 0.1 mCi, iv after 90 mins by gamma scintillation counting. It is filed as ADME, organism-based. The note with it: in vivo, 1.5 h. The method in brief:
as §1

Series [20] is described as follows: Drug uptake in CD1 mouse adrenal at 0.1 mCi, iv after 90 mins by gamma scintillation counting. It is filed as ADME, organism-based, Adrenal gland. The note with it: in vivo, 1.5 h. The gist of the method: as §1

Regarding `Cc1ccccc1-c1nc2ccc(Oc3ccc(F)cc3)cc2c(=O)n1C[C@H]1CCCN([11CH3])C1`, the Drug uptake in series [1] was found to be 15.57 % ID/g; with Brain [3], 0.62 % ID/g; with Liver [4], 13.46 % ID/g; with Blood [5], 2.01 % ID/g; in series [6] it was 10.77 % ID/g; with Brain [7], 0.54 % ID/g. The Drug uptake came out at 14.77 % ID/g in the series on Liver [8]; 3.74 % ID/g in the series on Heart [9]; 24.02 % ID/g in the series on Lung; 0.56 % ID/g in the series on Cerebellum [10]; 1.87 % ID/g in the series with Blood [11]; 0.63 % ID/g with Cerebellum [12]. Besides, the Drug uptake stood at 0.54 % ID/g in the series with Brain [13]; 0.6 % ID/g in the series on Hippocampus; 2.14 % ID/g in the series on Blood [14]; 0.58 % ID/g in the series with Hypothalamus [15]; 2.22 % ID/g in the series on Muscle tissue; 0.6 % ID/g with Cortex. Further, the Drug uptake in the series with Brain [16] amounted to 0.57 % ID/g; in the series with Heart [17] it was 5.11 % ID/g; in the series with Hypothalamus [18] it was 0.74 % ID/g; with Blood [19], 2.01 % ID/g; in series [20], 7.87 % ID/g. For the same molecule, the logD in [2] amounted to 4.1.
